Bioassay records deposited in PubChem BioAssay by several laboratories.
Rows were chosen to be rich in hits. Some 1% of all compounds tested hit in one or more screens of this group.
TLR4-MyD88 BLA: inhibitors of TLR4-MyD88 association in cells, primary screen, cell-based, HeLa CL3-4, BLA complementation, FRET ratio; HeLa CL3-4 TLR4/MyD88 BLA complementation; 0.18% of 200,000 active; inhibition, % at 8.4 µM; Toll-like receptor 4 (Homo sapiens) + Myeloid differentiation primary response protein …; AID 861, 2007; in the data active means inhibition above about 25%;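 further: 0% = vehicle and 100% = reference inhibitor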
MT stabilizer: microtubule stabilizers in HeLa cells, primary screen, imaging, high-content imaging; HeLa tubulin immunostaining HCS, 24 h; share of cells brighter than vehicle mean+2SD; % tubulin-high responders, % at 10 µM; 0.83% of 200,000 active;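 active means plate Z-score above 3 for both tubulin-high and condensed-nucleus cell shares, with cell loss under 80%, at 10 µM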;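 further: anti alpha tubulin signal scored within the nucleus-defined area of each cell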
b-catenin transl: modulators of beta-catenin nuclear translocation, primary screen, imaging, HeLa cells, immunofluorescence, high-content; nuclear translocation activity, % at 5 µM; 0.3% of 190,000 active; AID 1665, 2009;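 active means nuclear translocation activity above 50% at 5 µM, with a well cell count of 50 or more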;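 further: per-cell ratio of nuclear to cytoplasmic median beta-catenin stain intensity; plate controls were DMSO negative control for no effect and GSK-3 inhibitor IX positive control for full effect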
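Signal – beta-catenin immunofluorescence imaging with DAPI · Test system – human HeLa cell line · Dosing – 5 µM primary single dose, 0.1% DMSO, 0.02–20 µM confirmation series · Measure – % activation, nuclear-to-cytoplasmic median beta-catenin signal ratio per cell · Incubation – 24 h compound exposure at 37°C, 5% CO2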
TLR9-MyD88 block: inhibitors of TLR9-MyD88 association in cells, primary screen, cell-based, CHO, BLA complementation, fluorescence; Toll-like receptor 9 (Homo sapiens) + Myeloid differentiation primary response protein …; CCF4 FRET ratio; inhibition, % at 4.98 µM; 0.21% of 340,000 active; AID 504734, 2011;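 active means inhibition above the mean over all tested compounds plus 3 SD, cut at about 21% in these data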;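 further: 0% = DMSO only wells and 100% = clavulanate BLA inhibitor control wells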
Hsp70 activator: Hsp70 transcriptional activators, primary screen, cell-based, HeLa, Hsp70 promoter luciferase, luminescence, 10 µM. HeLa Hsp70 promoter luciferase reporter; scaled: vehicle 0, proteasome-inhibitor control 100%. AID 1203, 2008. activation, % at 10 µM. 0.04% of 200,000 active;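 active means activation above the mean across all tested compounds plus 3 SD, cutoff set per campaign, cut at about 5.5% in these data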;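 further: 100% = MG132 at 30 µM as the positive control and 0% = DMSO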
NOD2 RIPK2 PPI: NOD2-RIPK2 binding disruptors in cells, primary screen, fluorescence, CHO cells, BLA complementation. inhibition, % at 4.98 µM. AID 624267, 2012. CCF4 ratio. Receptor-interacting serine/threonine-protein kinase 2 (Homo sapiens), O43353. 0.38% of 360,000 active; in the data active means inhibition above about 21%;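 further: 0% = vehicle only and 100% = reference blocker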
Target sequence (O43353 whole entry, looked up): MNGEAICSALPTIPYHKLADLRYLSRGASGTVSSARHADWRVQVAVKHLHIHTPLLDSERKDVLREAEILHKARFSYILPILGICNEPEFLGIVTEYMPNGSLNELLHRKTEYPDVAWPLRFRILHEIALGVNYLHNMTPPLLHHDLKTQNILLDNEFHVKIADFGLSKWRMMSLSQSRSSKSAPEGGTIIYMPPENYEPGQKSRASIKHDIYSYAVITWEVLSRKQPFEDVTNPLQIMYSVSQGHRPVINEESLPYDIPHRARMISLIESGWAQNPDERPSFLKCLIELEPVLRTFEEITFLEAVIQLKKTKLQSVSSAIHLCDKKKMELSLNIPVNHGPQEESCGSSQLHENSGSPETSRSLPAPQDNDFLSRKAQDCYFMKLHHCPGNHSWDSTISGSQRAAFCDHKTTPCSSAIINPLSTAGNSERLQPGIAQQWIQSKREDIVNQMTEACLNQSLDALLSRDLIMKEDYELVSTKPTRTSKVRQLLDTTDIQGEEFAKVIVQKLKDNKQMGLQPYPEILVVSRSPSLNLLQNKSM
* = called active by the depositor; · = no result shown.

SMILES	TLR4-MyD88 BLA	MT stabilizer	b-catenin transl	TLR9-MyD88 block	Hsp70 activator	NOD2 RIPK2 PPI
Cc1cccc(N2CCN(C(=O)N3CCOCC3)CC2)c1C	8	36*	30	-2	0	-8
CCOC(=O)C1=C(c2ccccc2)N=c2s/c(=C\c3cc(OC)c(OC)c(OC)c3)c(=O)n2C1c1cccs1 (stereo unspecified)	24	2	-2	22*	0	11
CCOc1cc(NC(=O)c2ccco2)c(OCC)cc1NC(=O)c1ccco1	·	·	·	-15	·	-2
CCn1c2ccccc2c2cc(/C=N/NC(=O)c3ccccc3)ccc21	-5	20*	1	-2	0	-9
O=c1[nH]c(CN2CCN(c3ccc(O)cc3)CC2)nc2scc(-c3ccc(Cl)cc3)c12	-12	21*	7	6	0	2
CC(=O)Nc1ccc(-c2ccnc3c2CC(C(=O)Nc2cccnc2)O3)cc1 (stereo unspecified)	·	·	·	·	·	-5
COc1ccc(C(=O)N2CCCC(O)C2)cc1OC1CCN(C(C)C)CC1 (stereo unspecified)	·	·	·	-8	·	-7
Cc1c(C(=O)NCc2ccc3c(c2)OCO3)sc(=O)n1Cc1ccc(-c2ccccc2)cc1	·	·	·	·	·	-6
COc1ccc(/C=N/NC(=O)c2cccnc2)cc1CSc1ccccn1	·	·	65*	3	·	-3
CC(C)(C)NC(=O)CSc1nc(-c2ccccc2)c(-c2ccccc2)[nH]1	-10	15*	-1	-4	-1	-6
CCc1ccc(/C=C2\Oc3c(ccc(O)c3CN3CCN(C)CC3)C2=O)cc1	·	·	1	0	·	15
CC(C)(C)c1ccc(C(=O)n2cnc3ccccc32)cc1	·	·	·	-5	·	3
O=C(COc1ccccc1C(=O)O)Nc1ccc(SC(F)F)cc1	25*	1	1	2	0	1
O=C(Cc1ccccc1)NCc1ccc(-n2cccc2)cc1	2	4	52*	7	0	-10
O=c1[nH]c(NCc2ccco2)nnc1Cc1ccccc1Cl	6	59*	3	-5	0	-6
Cc1ccc(C(=O)Nc2ncc(Cc3ccc(F)cc3)s2)o1	11	2	0	-5	0	12
CC(=O)NC1=NN(C(C)=O)C(C)(c2cccs2)S1 (stereo unspecified)	1	39*	2	-4	0	3
CCCN(C)C1CN(Cc2cn(Cc3ccc(F)cc3)nn2)S(=O)(=O)C1 (stereo unspecified)	·	·	·	·	·	-13
COc1ccc2[nH]c3c(NCc4ccco4)ncnc3c2c1	9	27*	6	·	0	·
CC(NC(=O)Cn1ncc(Cl)c(Cl)c1=O)C12CC3CC(CC(C3)C1)C2 (stereo unspecified)	21	5	2	23*	1	66*
CCOC(=O)C1=C(Cc2ccc(F)cc2)C(=O)c2ccccc2C1=O	-2	1	·	16	0	30*
CCOc1ccc2ccccc2c1C(=O)N1CCN(c2ccccc2)CC1	-2	47*	1	0	0	4
O=C(c1ccccc1)N1CCC(c2nc(-c3ccc(S(=O)(=O)N4CCOCC4)cc3)no2)CC1	2	2	-1	-3	0	0
CN(C)C(=O)c1ccc(-c2cc(C(F)(F)F)n(C)n2)s1	·	·	0	-15	·	-7
CN(C)c1ccc(-c2nn3c(-c4ccccc4Cl)nnc3s2)cc1	4	29*	78*	3	0	10
SMILES	TLR4-MyD88 BLA	MT stabilizer	b-catenin transl	TLR9-MyD88 block	Hsp70 activator	NOD2 RIPK2 PPI
CCOC(=O)c1c(C)c(C(=O)NCCOC)c(C)n1CC	6	2	0	2	0	-7
CCc1cc(=O)oc2c3c(cc(OCC(=O)NCCN4CCOCC4)c12)OC(C)(C)CC3	·	·	·	-6	·	6
C(=C\c1ccccc1)/CSc1nnc(-c2ccccn2)n1Cc1ccco1	-10	29*	53*	-12	0	13
COc1cc([N+](=O)[O-])c(C)cc1NC(=O)c1ccc(OC)c(OC)c1	·	·	·	1	·	-5
Cn1cc(C2CC(c3ccccc3)=NN2C(=O)c2ccccc2)c2ccccc21 (stereo unspecified)	-3	24*	1	0	0	-2
CCO[C@H]1OC(C(=O)NCc2nc3ccccc3[nH]2)=C[C@@H](C2CC2)[C@@H]1CCCO	2	22*	122*	1	0	8
N#CC1=C(SCC(=O)c2ccc(Br)cc2)NC2=C(C(=O)CCC2)C1c1ccco1 (stereo unspecified)	-2	32*	47	12	0	9
CCCCOCCCNC(=O)C[C@@H]1C[C@@]2(C(=O)OC)CCCCC=C2N(Cc2ccccc2)C1=O	·	·	·	·	·	10
Cc1ccc(N(Cc2ccccc2)C(=O)Cc2ccc(S(=O)(=O)N3CCOCC3)s2)cc1	·	·	·	-8	·	6
CC1(C)COC(Cn2c3ccccc3c3ccccc32)O1 (stereo unspecified)	·	·	1	0	·	-1
O=[N+]([O-])c1ccc(NN=C(Oc2ccccc2)c2ccc([N+](=O)[O-])cc2)cc1	·	·	·	3	·	2
COc1ccc(/C=N/NC(=O)c2[nH]c3ccc(Br)cc3c2-c2ccccc2)c(C(=O)O)c1OC	·	·	1	-3	·	0
O=S(=O)(c1ccccc1)[C@@]1(c2ccc(Br)cc2)C[C@@H]2ON=C(c3ccccc3)[C@@H]2C1	·	·	·	-1	·	4
O=C(COc1ccccc1-c1ccccc1)N/N=C/c1cccc2ccccc12	-6	8	112*	-2	0	12
O=C(Nc1cccc(S(=O)(=O)N2CCOCC2)c1)c1cc([N+](=O)[O-])ccc1N1CCOCC1	·	·	·	-6	·	-2
CCn1c(=O)c(=O)[nH]c2cc(C(=O)NC3CCCc4ccccc43)ccc21 (stereo unspecified)	3	29*	-4	5	0	5
COc1ccc(/C=N/NC(=O)c2ccc(N)cc2)cc1Cn1cc([N+](=O)[O-])cn1	-10	12*	0	9	0	-8
CCOc1cc(-c2sc(Nc3ccccc3)n[n+]2C)ccc1OC	·	·	·	2	·	0
O=C(c1cccc(S(=O)(=O)N2CCc3ccccc32)c1)N1CCCC(C(F)(F)F)C1 (stereo unspecified)	·	·	·	4	·	20
Cc1cc(NC(=O)c2c(-c3c(Cl)cccc3Cl)noc2C)n(C)n1	·	·	0	-10	·	4
COc1ccccc1CCNC(=O)CNC(=O)c1ccc2ccccc2c1	·	·	·	-2	·	1
Cc1ccc(S(=O)(=O)c2ccsc2NC(=O)c2ccccc2)cc1	·	·	·	-8	·	2
CN1CCN(C(=O)C2=NOC3(C2)C(=O)Nc2ccccc23)CC1 (stereo unspecified)	·	·	·	·	·	-10
